Experimental data: ChEMBL document CHEMBL4321859, “Unforeseen Possibilities To Investigate the Regulation of Polyamine Metabolism Revealed by Novel C-Methylated Spermine Derivatives” (J Med Chem, 2019); call rule not given here

Key:
DU-145 [1] = test: Downregulation of intracellular spermine level in human DU145 Cells at 100 uM after 6 hrs by HPLC method (reference value: 106 +/- 4 pmol/ug); type: functional
Method in brief: (§1)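 DU145 cells exposed to 100 μM analogue for 6 h or 3 days, with or without 1 mM aminoguanidine. Cells were lysed in 50 mM potassium phosphate pH 7.2 with EDTA, Triton X-100 and DTT. Lysate was mixed with sulphosalicylic acid containing diaminoheptane as internal standard. Polyamines, analogue and MeSpd were measured by HPLC and normalized to DNA (PicoGreen), expressed as pmol/μg DNA. Means ± SD, n = 3.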

DU-145 [2] = test: Downregulation of intracellular spermidine level in human DU145 Cells assessed per ug DNA at 100 uM after 6 hrs by HPLC method (reference value: 134 +/- 7 pmol/ug); type: functional; method in brief: as §1
DU-145 [3] = test: Cytotoxicity against human DU145 cells at 100 uM after 3 days; type: cell-based; conditions: du-145, 72 h
Method in brief: (§2)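 DU145 cells grown in high-glucose DMEM with 10% heat-inactivated FBS, 2 mM L-glutamine and gentamycin at 37 °C, 5% CO2. Treated 3 days with 100 μM analogue, with or without 1 mM aminoguanidine. Cells harvested by trypsinization and counted electronically (Coulter counter). Means ± SD, n = 3.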

DU-145 [4] = test: Downregulation of intracellular spermine level in human DU145 Cells assessed per ug DNA at 100 uM after 3 days in presence of SSAO inhibitor aminoguanidine by HPLC method (reference value: 157 +/- 8 pmol/ug); type: functional; method in brief: as §1
[5] = Drug metabolism in human DU145 cells at 100 uM assessed as methylspermidine metabolite level assessed per ug DNA after 3 days by HPLC method; type: ADME, cell-based; conditions: du-145, 72 h; method in brief: as §1
DU-145 [6] = test: Downregulation of intracellular N1-acetylspermidine level in human DU145 cells assessed per ug DNA at 100 uM after 6 hrs by HPLC method (Rvb < 3 pmol/ug); type: functional; method in brief: as §1
[7] = Drug uptake in human DU145 cells assessed as reduction in [14C]-spermine uptake at 1 to 100 uM by competition based assay; type: ADME, cell-based; conditions: du-145, 100 µM
[8] = target: Peroxisomal N(1)-acetyl-spermine/spermidine oxidase (Homo sapiens, UniProt Q6QHF9); test: (§3) Inhibition of recombinant human APAO at 50 uM using N1-acetylspermidine level as substrate relative to control; conditions: 50 µM
Method in brief: (§4)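 Competition with natural substrate at fixed 50 μM: spermine for purified bovine plasma SSAO and human recombinant SMOX, N1-acetylspermidine for human recombinant APAO. Analogue tested at 50 μM, with activity expressed relative to reaction without analogue.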

DU-145 [9] = test: Downregulation of intracellular N1-acetylspermidine level in human DU145 cells assessed per ug DNA at 100 uM after 3 days by HPLC method (reference value: 3 pmol/ug); type: functional; method in brief: as §1
[10] = Drug level in human DU145 cells assessed per ug DNA at 100 uM after 3 days by HPLC method; type: ADME, cell-based; conditions: du-145, 72 h; method in brief: as §1
[11] = Drug metabolism in human DU145 cells at 100 uM assessed as methylspermidine metabolite level assessed per ug DNA in presence of SSAO inhibitor aminoguanidine after 3 days by HPLC method; type: ADME, cell-based; conditions: du-145, 72 h; method in brief: as §1
DU-145 [12] = test: Cytotoxicity against human DU145 cells at 100 uM in presence of SSAO inhibitor aminoguanidine after 3 days; type: cell-based; conditions: du-145, 72 h; method in brief: as §2
DU-145 [13] = test: Downregulation of intracellular spermidine level in human DU145 Cells assessed per ug DNA at 100 uM after 3 days by HPLC method (reference value: 123 +/- 3 pmol/ug); type: functional; method in brief: as §1
[14] = Drug level in human DU145 cells at 100 uM in presence of SSAO inhibitor aminoguanidine after 3 days by HPLC method; type: ADME, cell-based; conditions: du-145, 72 h; method in brief: as §1
DU-145 [15] = test: Downregulation of intracellular spermine level in human DU145 Cells at 100 uM after 3 days by HPLC method (reference value: 102 +/- 4 pmol/ug); type: functional; method in brief: as §1
DU-145 [16] = test: Downregulation of intracellular N1-acetylspermidine level in human DU145 cells assessed per ug DNA at 100 uM after 3 days in presence of SSAO inhibitor aminoguanidine by HPLC method (reference value: 3 +/- 1 pmol/ug); type: functional; method in brief: as §1
DU-145 [17] = test: Downregulation of intracellular spermidine level in human DU145 Cells assessed per ug DNA at 100 uM after 3 days in presence of SSAO inhibitor aminoguanidine by HPLC method (reference value: 175 +/- 5 pmol/ug); type: functional; method in brief: as §1
DU-145 [18] = test: Downregulation of intracellular putrescine level in human DU145 Cells assessed per ug DNA at 100 uM after 3 days by HPLC method (reference value: 19 +/- 2 pmol/ug); type: functional; method in brief: as §1
DU-145 [19] = test: Downregulation of intracellular putrescine level in human DU145 Cells assessed per ug DNA at 100 uM after 6 hrs by HPLC method (reference value: 40 +/- 2 pmol/ug); type: functional; method in brief: as §1
[20] = Drug level in human DU145 cells assessed per ug DNA at 100 uM after 6 hrs by HPLC method; type: ADME, cell-based; conditions: du-145, 6 h; method in brief: as §1
[21] = target: T1, Amine oxidase [copper-containing] 3 (Bos taurus, UniProt Q9TTK6); test: Substrate activity at bovine plasma SSAO at 5 mM relative to spermine; type: ADME; conditions: cattle, 5000 µM
T1 sequence (Q9TTK6 whole entry): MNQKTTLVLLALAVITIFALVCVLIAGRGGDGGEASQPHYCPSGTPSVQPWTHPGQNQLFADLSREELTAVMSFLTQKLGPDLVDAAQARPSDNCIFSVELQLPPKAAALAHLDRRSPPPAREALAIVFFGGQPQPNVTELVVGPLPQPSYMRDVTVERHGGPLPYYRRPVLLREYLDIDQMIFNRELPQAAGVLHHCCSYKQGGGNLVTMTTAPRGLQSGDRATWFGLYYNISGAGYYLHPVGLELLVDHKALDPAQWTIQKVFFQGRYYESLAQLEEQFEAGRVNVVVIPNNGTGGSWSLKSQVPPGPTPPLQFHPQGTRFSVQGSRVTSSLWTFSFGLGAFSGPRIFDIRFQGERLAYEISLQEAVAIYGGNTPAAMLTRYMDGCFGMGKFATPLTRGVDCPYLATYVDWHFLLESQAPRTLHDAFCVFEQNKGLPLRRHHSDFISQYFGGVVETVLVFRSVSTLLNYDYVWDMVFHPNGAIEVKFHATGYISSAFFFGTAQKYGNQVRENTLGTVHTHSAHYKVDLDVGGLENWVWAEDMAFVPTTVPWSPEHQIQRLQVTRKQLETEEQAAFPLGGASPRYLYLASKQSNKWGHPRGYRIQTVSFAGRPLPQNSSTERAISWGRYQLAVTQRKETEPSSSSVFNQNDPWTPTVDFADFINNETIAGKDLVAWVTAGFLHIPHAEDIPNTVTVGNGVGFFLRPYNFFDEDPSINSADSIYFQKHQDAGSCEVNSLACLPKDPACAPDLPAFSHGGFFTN
Method in brief: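 Purified bovine plasma SSAO given analogue as substrate at 5 mM, the same saturating concentration used for spermine. Activity compared with spermine. Means ± SD, n = 3.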

[22] = target: APAO (peroxisomal N(1)-acetyl-spermine/spermidine oxidase) (Homo sapiens, UniProt Q6QHF9); test: as §3; conditions: recombinant human APAO, probe N1-acetylspermidine; method in brief: as §4
[23] = Drug metabolism in human DU145 cells at 100 uM assessed as methylspermidine metabolite level assessed per ug DNA after 6 hrs by HPLC method; type: ADME, cell-based; conditions: du-145, 6 h; method in brief: as §1

Sequence of Peroxisomal N(1)-acetyl-spermine/spermidine oxidase (Q6QHF9 whole entry): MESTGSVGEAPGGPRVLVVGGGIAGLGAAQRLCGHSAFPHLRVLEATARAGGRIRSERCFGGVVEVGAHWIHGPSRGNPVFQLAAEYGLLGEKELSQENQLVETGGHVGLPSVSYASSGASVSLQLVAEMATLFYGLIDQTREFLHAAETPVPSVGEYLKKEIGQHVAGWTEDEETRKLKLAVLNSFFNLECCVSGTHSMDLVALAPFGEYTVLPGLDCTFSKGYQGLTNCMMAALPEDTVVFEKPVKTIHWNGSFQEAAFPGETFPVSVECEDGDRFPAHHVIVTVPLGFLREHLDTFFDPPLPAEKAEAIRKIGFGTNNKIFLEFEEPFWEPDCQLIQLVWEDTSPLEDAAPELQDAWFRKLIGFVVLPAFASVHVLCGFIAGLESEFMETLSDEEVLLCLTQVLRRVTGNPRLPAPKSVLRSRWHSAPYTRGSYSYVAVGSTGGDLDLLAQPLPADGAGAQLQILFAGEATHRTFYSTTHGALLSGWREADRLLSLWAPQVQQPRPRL
Sequence of APAO (peroxisomal N(1)-acetyl-spermine/spermidine oxidase) (Q6QHF9 whole entry): as above

Row | Structure (SMILES) | Activity (DU-145 [1]) [pmol] | Activity (DU-145 [2]) [pmol] | Activity (DU-145 [3]) | Activity (DU-145 [4]) [pmol] | Drug metabolism [5] [pmol] | Activity (DU-145 [6]) [pmol] | Activity [7] | inhibition (INH) [8] | Activity (DU-145 [9]) [pmol] | Drug uptake [10] [pmol] | Drug metabolism [11] [pmol] | Activity (DU-145 [12]) | Activity (DU-145 [13]) [pmol] | Drug uptake [14] [pmol] | Activity (DU-145 [15]) [pmol] | Activity (DU-145 [17]) [pmol] | Activity (DU-145 [18]) [pmol] | Activity (DU-145 [19]) [pmol] | Drug uptake [20] [pmol] | further results
1 | CC(N)CCNCCCCNCCC(C)N (stereo unspecified) | 84 | 105 | Non-Toxic | 19 | 4 | 5 | Active | Not Active | <3 | 168 | 10 | Non-Toxic | 13 | 217 | 27 | 3 | <3 | 15 | 70 | Activity (DU-145 [16]): <3 pmol
2 | NCCCNCCCCNCCCN [SPERMINE] |  |  | Non-Toxic |  |  |  | Active |  |  |  |  | Toxic |  |  |  |  |  |  |  | 
3 | CC(CCN)NCCCCNC(C)CCN (stereo unspecified) | 80 | 79 | Non-Toxic | 68 | 116 | 3 | Active |  | <3 | 29 | 44 | Non-Toxic | 34 | 191 | 69 | 31 | 12 | 27 | 26 | Activity [21]: 30%; inhibition at 50 µM [22]: 45%; Drug metabolism [23]: 34 pmol
4 | CC(CN)CNCCCCNCC(C)CN (stereo unspecified) | 76 | 99 | Non-Toxic | 33 | 20 | 4 | Active | Not Active |  | 147 |  | Non-Toxic | 13 | 222 | 40 | <3 | <3 | 10 | 59 | 
